TCR-CD3 inh = inhibitors of human TCR-CD3 interaction; TAMRA-labeled TCR probe fluorescence, biochemical; inhibition, % at 9.4 µM; 360,000 compounds, 0.37% hits; AID 651800; in the data active = inhibition above about 19%;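 note: recombinant mutant TCR 2C K166C tagged with TAMRA read by polarization; 0% = receptor in buffer alone and 100% = receptor with positive control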
PRMT1 FP inh = blocks human protein arginine methyltransferase 1 | Q99873 | recombinant PRMT1, activity-based probe fluorescence polarization | inhibition, % at 2.79 µM | 370,000 compounds, 1.3% hits | AID 652257;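 active = inhibition above about 21% made by adding two undisclosed values, limit read from the data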
HTRA1 inh = inhibitors of human serine peptidase HTRA1; Q92743; recombinant HTRA1, FP-rhodamine activity-based probe, fluorescence polarization; inhibition, % at 5.96 µM; 340,000 compounds, 0.5% hits; AID 504803; in the data active = inhibition above about 36%;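 note: 0% = enzyme with DMSO and 100% = wells lacking enzyme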
Target sequence (Q92743 whole entry, looked up): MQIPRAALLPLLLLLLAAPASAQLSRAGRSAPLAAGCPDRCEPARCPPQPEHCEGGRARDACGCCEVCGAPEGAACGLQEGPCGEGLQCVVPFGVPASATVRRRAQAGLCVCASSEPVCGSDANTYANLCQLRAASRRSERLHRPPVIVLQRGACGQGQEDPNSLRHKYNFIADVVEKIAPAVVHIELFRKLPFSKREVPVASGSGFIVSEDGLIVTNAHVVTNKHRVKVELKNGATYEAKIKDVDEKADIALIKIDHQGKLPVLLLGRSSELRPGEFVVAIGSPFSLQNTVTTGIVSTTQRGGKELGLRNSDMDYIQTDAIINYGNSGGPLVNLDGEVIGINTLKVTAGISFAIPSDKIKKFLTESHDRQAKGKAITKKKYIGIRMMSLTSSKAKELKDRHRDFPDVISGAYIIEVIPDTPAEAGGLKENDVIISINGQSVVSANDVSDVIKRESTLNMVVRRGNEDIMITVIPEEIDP
ABHD4 inh = inhibits mouse alpha/beta hydrolase domain 4 | Q8VD66 | purified mABHD4, FP-Rh probe fluorescence polarization | inhibition, % at 8.92 µM | 370,000 compounds, 0.54% hits | AID 720543;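 active = inhibition exceeding the mean over every tested compound plus 3 SD, cut at about 30% in these data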;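 note: 0% = plate median of compound wells and 100% = S159A mutant with DMSO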
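assay system = mABHD4 protein | compound dosing = single nominal dose of 8.92 µM, 0.89% DMSO final | read-out basis = percent inhibition of probe binding, normalized to plate controls | schedule = Enzyme–compound pre-incubation 45 min, then probe 60 min, both 25 °C | detection = fluorescence polarization, excitation 525 nm, emission 598 nm, BODIPY TMR filters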
rCAG binder = binds r(CAG) RNA repeats | 370,000 compounds, 1.3% hits | inhibition, % at 3 µM | AID 651821 | r(CAG) RNA repeat, TO-PRO-1 dye displacement fluorescence;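 active = inhibition above the plate cutoff, the mean of all test compounds on that plate plus 3 SD, cut at about 35% in these data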;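 note: 0% = DMSO alone and 100% = 100 µM mitoxantrone as full dye displacement; higher means more dye released from RNA so lower well fluorescence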
SIAE primary = human SIAE inhibition, primary screen. inhibition, % at 9.66 µM. 370,000 compounds, 0.69% hits. SIAE FP-Rh probe binding, fluorescence polarization. Q9HAT2;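 active = inhibition above a cutoff: mean of compounds within the control limits plus 3 SD of those, cut at about 17% in these data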;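 note: 0% = plate median of compound wells and 100% = probe without SIAE protein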
rCAG binder conf = r(CAG) RNA repeat binding, confirmation | shares compounds with rCAG binder | TO-PRO-1 dye displacement fluorescence | inhibition, % at 3 µM | 4,300 compounds, 70% hits | AID 652065;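 active = inhibition above a per-plate cutoff, the mean inhibition of sample wells plus 3 SD, cut at about 35% in these data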;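 note: loss of TO-PRO-1 fluorescence as compound displaces dye from 1x1 AA loop RNA; 0% = DMSO only wells and 100% = 100 µM mitoxantrone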
dCAG dye counter = counter-screen for rCAG RNA binders: DNA CAG dye complex inhibitors. shares compounds with rCAG binder. d(CAG) DNA oligo TO-PRO-1 dye displacement, fluorescence. inhibition, % at 3 µM. 4,300 compounds, 94% hits;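 active = inhibition above its plate's cutoff, the mean test-well inhibition plus 3 SD, cut at about 4.8% in these data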;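 note: 0% = DNA dye mix with DMSO and 100% = 100 µM mitoxantrone; hits displace the dye from DNA and so lower well fluorescence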
dCAG dye DR = DNA CAG dye complex inhibition, dose response counter-screen; shares compounds with rCAG binder; DNA CAG/GTC duplex TO-PRO-1 dye displacement fluorescence; IC50, µM; 250 compounds, 20% hits; AID 686960; in the data active = IC50 below about 10 µM
* marks the source's active call; other numbers are inactive results; i = inactive; x = no result given. Only some compounds are listed: those with a hit (about 3.5% of all), similar ones and a draw of the others.

SMILES	TCR-CD3 inh	PRMT1 FP inh	HTRA1 inh	ABHD4 inh	rCAG binder	SIAE primary	rCAG binder conf	dCAG dye counter	others
O=C(O)c1ccc(S(=O)(=O)N(CCc2ccccc2)Cc2ccc(Cl)cc2)cc1	5	-2	-48	1	72*	-8	71*	34*	dCAG dye DR=i
COc1cc(NS(=O)(=O)c2ccc(NC(=S)NC(=O)c3ccc(F)c(F)c3)cc2)nc(OC)n1	-2	0	-7	0	49*	-5	54*	12*	dCAG dye DR=>30
O=C(O)CC/C(=N\Nc1ccc(S(=O)(=O)N2CCCC2)cc1[N+](=O)[O-])c1cccs1	3	-1	11	26	71*	-2	60*	22*
COc1ccc(/C=C2\SC(=S)N(NS(=O)(=O)c3ccccc3)C2=O)c(OC)c1	-7	8	-12	1	39*	-1	74*	34*	dCAG dye DR=i
N#CCSc1nc2ccccc2c(=O)n1CCCC(=O)NCc1ccco1	-4	-2	9	-2	-2	2	x	x
O=C(Nc1nnc(-c2cccs2)o1)c1cccc(Oc2ccccc2)c1	0	-4	10	-29	38*	-7	53*	15*
COc1ccc(/C(=N\Nc2ccccc2C(=O)O)c2ccccc2)cc1	13	8	0	24	50*	11	43*	12*
CC(=C\c1ccccc1)/C=C1/SC(=S)N(CCCC(=O)O)C1=O	4	2	-24	14	37*	-1	49*	15*
N#Cc1c(SCC(=O)Nc2ccc(C(F)(F)F)cc2)sc2c(O)cc(=O)[nH]c12	-4	14	-22	-2	53*	-12	30	11*
O=c1c2ccccc2nnn1CSc1ccccc1F	4	-4	3	-12	-3	2	x	x
CC(=O)c1c(N2CCCC2)nc(=S)n(-c2ccccc2)c1C	3	14	4	8	2	-5	x	x
Cc1cccc(-c2cccc3c4c([nH]c23)[C@@H]2C[C@H](N(C)C(=O)NC3CCCCC3)[C@H]([C@H](C)O)C(=O)N2CC4)c1	x	-3	x	-4	12	-4	x	x
CC1=NN(c2ccccc2)C(=O)C1/C=C1\NC(=S)NC1=O (stereo not drawn)	1	20	-3	5	55*	6	72*	36*
CCOc1cccc(NC(=O)/C(C#N)=C\c2cn(CC(=O)O)c3ccccc23)c1	-2	0	-20	-1	57*	-13	56*	18*
C/C(=N/NC(=O)c1sc(NS(=O)(=O)c2ccccc2)nc1C)c1ccc(F)cc1	0	-2	-2	1	84*	5	49*	15*
O=C(Nc1ccc(Cl)cc1)Nc1ccccc1NS(=O)(=O)c1cccs1	-1	3	-10	-35	43*	-8	39*	10*
O=C1CC(N2CCOCC2)=NC(=O)N1c1ccc(Br)cc1	x	0	x	4	5	-5	x	x
O=C(CCN1C(=O)S/C(=C\c2ccccc2)C1=O)Nc1ccc(S(=O)(=O)Nc2nccs2)cc1	0	12	-20	-12	77*	-6	74*	39*
COc1ccc(-n2c(SCC(=O)NNC(=S)Nc3ccccc3)nc3ccccc3c2=O)cc1	x	8	x	-3	50*	-7	43*	16*
CCOc1ccc(/C=C(\C(=O)O)c2ccc(S(=O)(=O)N3CCOCC3)s2)cc1OC	-6	1	-1	-9	10	-7	x	x
S=c1[nH]nc(COc2ccccc2)n1/N=C/C(Cl)=C/c1ccccc1	0	21	-11	-20	52*	-2	72*	34*	dCAG dye DR=i
O=[N+]([O-])c1cc(S(=O)(=O)N2CCCC2)ccc1NN=C1CCCCC1	0	2	-4	-6	6	2	x	x
CN1CCCCC(NC(=O)CCl)C1=O (stereo not drawn)	9	2	x	3	1	0	x	x
O=c1cc(-c2ccccc2)[nH]c2[nH]n(-c3ccccc3)c(=O)c12	3	7	15	25	22	7	x	x
O=C1c2ccccc2C(=O)N1c1nccs1	-2	2	6	3	1	2	x	x
SMILES	TCR-CD3 inh	PRMT1 FP inh	HTRA1 inh	ABHD4 inh	rCAG binder	SIAE primary	rCAG binder conf	dCAG dye counter	others
N#CCc1nc2ccc(S(=O)(=O)N3CCOCC3)cc2s1	-29	-1	-17	-17	43*	-11	25	15*
Cc1ccc(S(=O)(=O)N2CCOCC2)cc1NC(=O)CSc1nc(N)cc(N)n1	-4	11	6	-12	2	-6	x	x
COc1cc(OC)c(NC(=O)c2cc3ccccc3cc2O)cc1Cl	-9	1	9	7	35*	6	47*	22*
CC(C)C[C@H]1COc2cc(N3CCCC3)ccc2S(=O)(=O)N1C	x	-4	x	9	0	-5	x	x
CC1CCCCC1NC(=O)C(=O)NCC1CCCO1 (stereo not drawn)	-5	-1	-3	-13	56*	-5	1	-2
C[N+]1(C)[C@H]2CC[C@H]1CC(OC(=O)C(O)c1ccccc1)C2 (stereo partly drawn)	x	3	x	2	2	2	x	x
O=C1NN(c2ccccc2)C(=O)/C1=C\c1cccc(OC(=O)c2cccs2)c1	2	5	4	16	37*	8	68*	28*
Cc1ccc(-c2csc(NC(=O)/C=C/c3ccco3)c2C(=O)O)cc1	5	19	-8	5	58*	4	36*	9.6*
O=C(O)COc1ccccc1-c1nc(-c2ccccc2)c(-c2ccccc2)[nH]1	-1	4	-16	10	63*	3	51*	13*
S=c1[nH]nc(COc2ccccc2)n1/N=C/C=C/c1ccccc1	5	19	1	-4	10	6	x	x
O=C(Nc1ccccc1Cc1ccccc1)c1ccccc1NS(=O)(=O)c1ccc(Cl)s1	1	2	-87	-93	91*	-22	91*	66*
CC(=O)N1CCc2cc(S(=O)(=O)NCCC(=O)N(C)Cc3ccccc3F)ccc21	x	-3	x	-8	5	5	x	x

Assay outcomes from PubChem BioAssay.
